Data from ChEMBL document CHEMBL1122232, “Quantitative structure-inotropy relationship applied to substituted grayanotoxins” (J Med Chem, 1983).

Experiments:
Cavia porcellus = species on record: Cavia porcellus; experiment: Positive inotropic effect was determined by measuring force of contraction of papillary muscle in guinea pig at a driving rate of 1.0 Hz; type: functional, Muscle tissue
Outline: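 Isolated guinea pig papillary muscle paced at 1.0 Hz in Krebs-Henseleit solution (Ca2+ 3.2 mM, 30 °C). Compounds added cumulatively to the bath every 20 min. Contraction force recorded on oscillographic paper. pD2 = molar concentration giving 50% of maximum positive inotropic effect, read from concentration-response curves in five to six muscles; mean reported.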

[1] = Lethal dose in guinea pig; type: toxicity, organism-based, Cavia porcellus; settings: in vivo
Outline: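 Male Hartley guinea pigs of about 350 g. LD50 determined by the up-and-down method.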

SMILES	pD2 (Cavia porcellus)	LD50 [1] [mg/kg]
CC(=O)O[C@@H]1C2CCC3[C@@](C)(O)C4CC(O)C(C)(C)C4(O)C(O)C[C@]31C[C@@]2(C)O (stereo not given in full)	6.31	1.3
CC1(C)C(O)CC2C1(O)C(O)C[C@]13C[C@@](C)(O)C(CCC1[C@@]2(C)O)[C@H]3OC(=O)CCCl (stereo not given in full)	6.96	0.17
CCCCCCC(=O)O[C@@H]1C2CCC3[C@@](C)(O)C4CC(O)C(C)(C)C4(O)C(O)C[C@]31C[C@@]2(C)O (stereo not given in full)	5.32	
CC1(C)C(O)CC2C1(O)C(O)C[C@]13C[C@@](C)(O)C(CCC1[C@@]2(C)O)[C@H]3OC(=O)c1ccccc1 (stereo not given in full)	5.79	1.35
CC(O)C(=O)O[C@@H]1C2CCC3[C@@](C)(O)C4CC(O)C(C)(C)C4(O)C(O)C[C@]31C[C@@]2(C)O (stereo not given in full)	6.54	0.08
CCC(=O)O[C@@H]1C2CCC3[C@@](C)(O)C4CC(O)C(C)(C)C4(O)C(O)C[C@]31C[C@@]2(C)O (stereo not given in full)	6.67	0.044
CCCCC(=O)O[C@@H]1C2CCC3[C@@](C)(O)C4CC(O)C(C)(C)C4(O)C(O)C[C@]31C[C@@]2(C)O (stereo not given in full)	6.41	0.17
CC1(C)C(O)CC2C1(O)C(O)C[C@]13C[C@@](C)(O)C(CCC1[C@@]2(C)O)[C@H]3O (stereo not given in full)	6.15	0.45
CCCC(=O)O[C@@H]1C2CCC3[C@@](C)(O)C4CC(O)C(C)(C)C4(O)C(O)C[C@]31C[C@@]2(C)O (stereo not given in full)	6.81	0.12
CCCCCC(=O)O[C@@H]1C2CCC3[C@@](C)(O)C4CC(O)C(C)(C)C4(O)C(O)C[C@]31C[C@@]2(C)O (stereo not given in full)	5.75	0.34
CC1(C)[C@@H](O)C[C@@H]2[C@]1(O)[C@H](O)C[C@]13C[C@@](C)(O)[C@H](CCC1[C@@]2(C)O)[C@H]3O[C@H]1O[C@@H](CO)[C@H](O)[C@@H](O)[C@@H]1O (stereo not given in full)	<4	< 6
CC1(C)C(O)CC2C1(O)C(O)C[C@]13C[C@@](C)(O)C(CCC1[C@@]2(C)O)[C@H]3OC(=O)C1CCCCC1 (stereo not given in full)	6.17	0.31
CC(C)(C)C(=O)O[C@@H]1C2CCC3[C@@](C)(O)C4CC(O)C(C)(C)C4(O)C(O)C[C@]31C[C@@]2(C)O (stereo not given in full)	5.78	0.36
